Experimental data published in ChEMBL document CHEMBL4002582, “Bioactive Terpenoids from Salvia plebeia: Structures, NO Inhibitory Activities, and Interactions with iNOS” (J Nat Prod, 2016).

How the values were obtained:
BV-2 [1] = assay: Antiinflammatory activity in mouse BV2 cells assessed as inhibition of LPS-induced nitric oxide production incubated for 24 hrs by Griess assay; assay type: functional, cell-based; conditions: BV-2, 24 h
How it was run: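 NO output from murine microglial BV-2 cells was stimulated with lipopolysaccharide. IC50 values were derived from the inhibition of LPS-induced NO generation, and results come from three experiments. 2-Methyl-2-thiopseudourea sulfate (SMT) was the positive control.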

BV-2 [2] = assay: Cytotoxicity against mouse BV2 cells assessed as effect on cell survival by MTT assay; assay type: cell-based

Row | SMILES | IC50 (BV-2 [1]) [µM] | Activity (BV-2 [2])
1 | CSC(=N)N | 2.9 | 
2 | CC(=O)O[C@H]1CC(C)(C)C2=C(O)C(=O)c3cc(C(C)C)c(O)c(O)c3[C@@]2(C)C1 | 26.5 | Non-Toxic
3 | CO[C@H]1O[C@H]2CC[C@@]13c1c(cc(C(C)C)c(O)c1O)CC[C@H]3C2(C)C | > 30 | Non-Toxic
4 | CC(=O)O[C@H]1CC(C)(C)[C@@H]2C[C@@H]3OC[C@@]2(C1)c1c3cc(C(C)C)c(O)c1O | > 30 | Non-Toxic
5 | CC(=O)OC[C@@]1(O)CC[C@@H]2[C@H]([C@H]3[C@H]1CC[C@]3(C)O)C2(C)C | 47.6 | Non-Toxic
6 | CC(C)C1=C[C@@]23CC[C@H]4C(C)(C)C[C@H](O)C[C@]4(CO2)C3=C(O)C1=O | 14.8 | Non-Toxic
7 | CC(=O)O[C@H]1CC(C)(C)[C@@H]2CC[C@@]34C=C(C(C)C)C(=O)C(O)=C3[C@@]2(CO4)C1 | 5.7 | Non-Toxic

Further lines, with some results ahead:

Row | IC50 (BV-2 [1]) [µM] | SMILES | Activity (BV-2 [2])
8 | 10.6 | CC(C)c1cc2c(c(O)c1O)C[C@@]1(O)CCCC(C)(C)[C@@H]1CC2 | Non-Toxic
9 | 92.9 | CC1=CC[C@@H]2[C@@H]3C[C@H]1[C@@]2(C)[C@@H](O)C[C@@H]3C(C)C | Non-Toxic
10 | 38.9 | CC(=O)[C@H]1CC[C@@H]2[C@@H]1[C@H](C(C)C)CC[C@@]2(C)O | Non-Toxic
11 | 63.5 | CC(C)C1=CC[C@@]2(C)[C@H](O)CC[C@](C)(O)[C@@H]2C1 [OPLODIOL] | Non-Toxic
